A short description of data set [1]: Selectivity index, ratio of CC50 for MRC5 cells to IC50 for HCMV. Type of data set: functional. The gist of the method: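 Ratio of CC50 (50% cytotoxic concentration in MRC-5 cells) to IC50 from the HCMV plaque yield reduction assay in MRC-5 cells. Values are means of three experiments.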
For data set [2], the system named is Human betaherpesvirus 5. The data set is described as follows: Antiviral activity against HCMV in MRC5 cells by plaque reduction assay. The format is functional, organism-based. The settings on record: Human betaherpesvirus 5, MRC5. An outline of the steps:
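HCMV plaque yield reduction assay in MRC-5 cells. IC50 is the 50% inhibitory concentration. Values are means of three experiments.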

For data set [3], the system named is MRC5. The data set is described as follows: (§1) Cytotoxicity against MRC5 cells. Particulars: Homo sapiens, MRC5. Type of data set: cell-based, Homo sapiens.
Data set [4] in a line: as §1. The settings on record: human, MRC5 cells. Type of data set: cell-based, Homo sapiens.
Data set [5] concerns Human betaherpesvirus 5. As to the kind of experiment: Inhibition of HCMV proliferation in MRC5 cells after 54 hrs post-infection at 10 uM by plaque assay. The format is functional, organism-based. An outline of the steps: (§2)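 Time-of-addition: MRC-5 cultures were infected at 0.5 PFU/cell, and compound (10 µM) was added at set times from 0 to 120 h post-infection. Virus titre was measured by plaque assay at 168 h post-infection and expressed as percent of control plaque numbers. Values are means of duplicate assays.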

The test system of data set [6] is Human betaherpesvirus 5. The data set is described as follows: Inhibition of HCMV penetration to MRC5 cells at 0.2 to 2 uM. Type of data set: functional, organism-based. The gist of the method: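 HCMV (about 100 PFU/well) was bound to pre-chilled MRC-5 monolayers for 1 h at 4 C, then washed three times with ice-cold PBS. Cells were shifted to 37 C in medium with compound (final 0.2, 0.5, 1 or 2). At 0, 0.5, 1, 2, 3, 6 and 10 h, unpenetrated virus was inactivated with 40 mM citrate buffer pH 3.0 for 1 min. Plaques were counted under 0.5% methylcellulose overlay.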

The subject of data set [7] is Human betaherpesvirus 5. As to the kind of experiment: Inhibition of HCMV adsorption to MRC5 cells at 0.2 to 2 uM by infectious centre assay. Type of data set: functional, organism-based. An outline of the steps:
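Infectious centre assay for adsorption: HCMV (1 PFU/cell), MRC-5 cell suspension (1 · 10^5 cells/mL) and compound (final 0.2, 0.5, 1, 2) were chilled on ice 2 h, then mixed and held 1 h at 4 C. Cells were washed with ice-cold PBS to remove unbound virus and compound. Pellets were diluted 100- or 1000-fold and plated onto MRC-5 monolayers for plaque counting.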

Data set [8] has as its system Human betaherpesvirus 5. The data set is described as follows: Inhibition of HCMV proliferation in MRC5 cells after 24 hrs post-infection at 10 uM by plaque assay. The format is functional, organism-based. An outline of the steps: as §2

Calls of active or inactive are those of the source. The rule behind the calls is not given here.

As usually defined, the IC50 is the concentration needed to halve the response being measured. A low value points to greater potency in that assay. In general, CC50 refers to the concentration at which the toxic effect on the cells reaches its halfway point. Low values mean harm at low concentration, high ones better tolerance by the cells.

For the molecule `COc1ccc2c(c1OC)C(C#N)N1CCc3cc4c(cc3C1=C2)OCO4` (stereo not given), the “Ratio CC50/IC50” value in data set [1] came out at 18. The IC50 was found to be 0.88 µM in data set [2] and 16 µM in data set [3].

As to `COc1cc(OC)c2c(c1)OC(c1ccc(OC)c(OC)c1)C(OC)C2` (stereo not given), the “Ratio CC50/IC50” value in data set [1] is given as 4. The same molecule displayed an IC50 in data set [2] of 17 µM. In data set [4], half-maximal cytotoxicity (CC50) was put at 68 µM.

On to `COc1cc(OC)c2c(c1)OC(c1ccc(OC)c(OC)c1)C(O)C2` (stereo not given), for which, in data set [1], the “Ratio CC50/IC50” value is recorded as less than 1. The molecule further returned an IC50 in data set [2] of more than 200 µM. Besides, the cytotoxic concentration (CC50) in data set [4] turned out to be 190 µM.

For `COc1ccc(C2CC(=O)c3c(OC)cc(O)cc3O2)cc1` (stereo not given), the “Ratio CC50/IC50” value in data set [1] was 0.13. In data set [2], this molecule yielded an IC50 of 92 µM. The same molecule had a CC50 in data set [4] of 12 µM.

As to `COc1ccc2c(c1OC)C(C(Cl)(Cl)Cl)N1CCc3cc4c(cc3C1=C2)OCO4` (stereo not given), the “Ratio CC50/IC50” value in data set [1] was determined as 16. In data set [2], the IC50 stood at 0.52 µM. In addition, the CC50 in data set [4] is 8.4 µM.

With `COc1cc(C[C@H]2C(=O)OC[C@@H]2Cc2ccc(OC)c(OC)c2)ccc1O` [ARCTIGENIN], the “Ratio CC50/IC50” value in data set [1] was 36. It took 2.1 µM to reach half-maximal inhibition in data set [2] (IC50). This molecule also had a CC50 in data set [4] of 76 µM.

As for `COc1ccc(C[C@H]2COC(=O)[C@@H]2Cc2ccc(O[C@@H]3O[C@H](CO)[C@@H](O)[C@H](O)[C@H]3O)c(OC)c2)cc1OC` [ARCTIIN], the “Ratio CC50/IC50” value in data set [1] came to 15. In data set [2], this molecule came in with an IC50 of 16 µM. The CC50 in data set [4] was found to be 240 µM.

As for `COc1ccc2cc3[n+](cc2c1OC)CCc1cc2c(cc1-3)OCO2.[Cl-]` [BERBERINE CHLORIDE], the result in data set [5] and in data set [8] was Active. In data set [1], the “Ratio CC50/IC50” value was determined as 110. Further, the outcome in data set [6] and in data set [7] was inactive. This molecule returned an IC50 in data set [2] of 0.68 µM. For the same molecule, the midpoint of cytotoxicity in data set [4], the CC50, lay at 74 µM.

`COc1ccc2c(c1OC)CN1CCc3cc4c(cc3[C@@H]1C2)OCO4` [CANADINE]: the “Ratio CC50/IC50” value in data set [1] was found to be 10. For the same molecule, half-maximal inhibition in data set [2] (IC50) required 12 µM. In data set [4], this molecule yielded a CC50 of 125 µM.

In the case of `COc1ccc2c(c1OC)CN1CCc3cc4c(cc3C1=C2)OCO4` [DIHYDROBERBERINE], the “Ratio CC50/IC50” value in data set [1] is 1.7. The IC50 in data set [2] came to 93 µM. In data set [4], the CC50 was 155 µM.

As to `Nc1nc2c(ncn2COC(CO)CO)c(=O)[nH]1` [GANCICLOVIR], in data set [1], the “Ratio CC50/IC50” value is 1100. Moreover, the IC50 in data set [2] amounted to 0.91 µM; in data set [3], 970 µM.

Take `COc1ccc(Cc2nccc3cc(OC)c(OC)cc23)cc1OC.Cl` [PAPAVERINE HYDROCHLORIDE]: the “Ratio CC50/IC50” value in data set [1] turned out to be 29. The molecule further displayed an IC50 in data set [2] of 21 µM. In data set [4], the CC50 is 610 µM.

(Values after ChEMBL document CHEMBL1146376, “Antiviral activity of berberine and related compounds against human cytomegalovirus” (Bioorg Med Chem Lett, 2007).)
